Data published in ChEMBL document CHEMBL1153905, “Functionalized 3-benzylidene-indolin-2-ones: inducers of NAD(P)H-quinone oxidoreductase 1 (NQO1) with antiproliferative activity” (Bioorg Med Chem, 2009).

Legend:
HCT-116 [1] = assay: Cell cycle arrest in human HCT116 cells released from G2 block assessed as accumulation at S phase at 5 uM after 24 hrs by flow cytometry; format: functional
[2] = Cytotoxicity against mouse Hepa-1c1c7 cells after 48 hrs by MTT assay; format: cell-based; conditions: hepa-1c1c7, 48 h
In short: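 Murine hepatoma cells in α-MEM with 10% heat- and charcoal-treated fetal calf serum, passages 6–17; MTT read-out as for the cancer lines but with 48 h compound exposure. Highest concentration tested 25 µM. IC50 from survival-versus-concentration curve; mean and SD, n = 3.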

HCT-116 [3] = assay: Cell cycle arrest in human HCT116 cells released from G2 block assessed as accumulation at G2/M phase at 5 uM after 24 hrs by flow cytometry; format: functional
MCF7 [4] = assay: Selectivity ratio of IC50 for human CCL186 cells to IC50 for human MCF7 cells
In short: (§1)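 MTT assay. MCF7 and CCL186 cells were grown in EMEM/10% FBS, HCT116 in McCoy's 5A/10% FBS. Seeding was 10,000 (MCF7), 4000 (HCT116) and 5000 (CCL186) cells per well, 24 h. Compound exposure was 72 h, DMSO ≤1% final. MTT 0.5 mg/ml for 3 h, formazan dissolved in DMSO, A590. IC50 came from sigmoidal survival curves, with 3 separate occasions per concentration. Ratio = IC50 CCL186 / IC50 of the cancer line.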

HCT-116 [5] = assay: Cell cycle arrest in human HCT116 cells released from G1 block assessed as accumulation at S phase at 5 uM after 24 hrs by flow cytometry; format: functional
HCT-116 [6] = assay: Antiproliferative activity against human HCT116 cells after 72 hrs by MTT assay; format: functional, cell-based; conditions: HCT-116, 72 h
In short: (§2)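 Cells seeded at 10,000 (MCF7), 4000 (HCT116) or 5000 (CCL186) per well and grown 24 h; MCF7 and CCL186 in EMEM with pyruvate, glutamine, 10% FBS; HCT116 in McCoy's 5A with 10% FBS. Compounds from DMSO stocks (≤1% DMSO final), 72 h exposure; MTT 0.5 mg/ml for 3 h, formazan in DMSO read at 590 nm. IC50 from sigmoidal survival curve, three separate occasions.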

HCT-116 [7] = assay: Cell cycle arrest in human HCT116 cells released from G1 block assessed as accumulation at G2/M phase at 5 uM after 24 hrs by flow cytometry; format: functional
MCF7 [8] = assay: Antiproliferative activity against human MCF7 cells after 72 hrs by MTT assay; format: functional, cell-based; conditions: MCF7, 72 h; in short: as §2
[9] = Selectivity ratio of IC50 for human CCL186 cells to IC50 for human HCT116 cells; format: ADME, cell-based, HCT-116; conditions: CCL186 cells and HCT116 cells, read-out: Ratio IC50; in short: as §1
HCT-116 [10] = assay: Cell cycle arrest in human HCT116 cells released from G2 block assessed as accumulation at sub G1 phase at 5 uM after 24 hrs by flow cytometry; format: functional
HCT-116 [11] = assay: Cell cycle arrest in human HCT116 cells released from G1 block assessed as accumulation at sub G1 phase at 5 uM after 24 hrs by flow cytometry; format: functional
HCT-116 [12] = assay: Cell cycle arrest in human HCT116 cells released from G1 block assessed as accumulation at G1 phase at 5 uM after 24 hrs by flow cytometry; format: functional
[13] = Antiproliferative activity against human CCL186 cells after 72 hrs by MTT assay; format: cell-based; conditions: CCL186, 72 h; in short: as §2
HCT-116 [14] = assay: Cell cycle arrest in human HCT116 cells released from G2 block assessed as accumulation at G1 phase at 5 uM after 24 hrs by flow cytometry; format: functional
[15] = target: NAD(P)H dehydrogenase [quinone] 1 (Mus musculus) (UniProt Q64669); assay: Induction of NQO1 activity in mouse Hepa-1c1c7 cells assessed as induction ratio at 0.5 uM after 48 hrs by MTT assay relative to control; format: cell-based
Chain of NAD(P)H dehydrogenase [quinone] 1 (Mus musculus) (Q64669 whole entry): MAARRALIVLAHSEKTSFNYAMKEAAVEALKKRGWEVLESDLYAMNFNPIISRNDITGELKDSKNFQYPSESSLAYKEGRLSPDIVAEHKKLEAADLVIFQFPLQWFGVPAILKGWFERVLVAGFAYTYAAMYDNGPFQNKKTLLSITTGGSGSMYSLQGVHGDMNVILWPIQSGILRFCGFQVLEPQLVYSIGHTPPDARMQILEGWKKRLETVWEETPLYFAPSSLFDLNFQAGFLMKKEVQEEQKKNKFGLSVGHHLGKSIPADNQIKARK
In short: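 Hepa1c1c7 cells, 10,000 per well, 24 h, were then treated 48 h (DMSO ≤0.5%). Digitonin/EDTA lysates were assayed for menadione-dependent MTT-formazan formation using a G6P/G6PDH NADPH-generating mix with FAD at pH 7.4. The reaction ran 5 min, was stopped with dicoumarol, and read at A590. Degree of induction = (A test − blank)/(A control − blank). Ratios were read off the induction–concentration plot at the EROD test concentration.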

CYP1A1 = target: T1, CYP1A1 (Mus musculus, UniProt P00184); assay: Induction of CYP1A1 activity in mouse Hepa-1c1c7 cells assessed as induction ratio at 0.5 uM after 48 hrs by EROD assay relative to control; format: ADME, cell-based
T1 sequence (P00184 whole entry): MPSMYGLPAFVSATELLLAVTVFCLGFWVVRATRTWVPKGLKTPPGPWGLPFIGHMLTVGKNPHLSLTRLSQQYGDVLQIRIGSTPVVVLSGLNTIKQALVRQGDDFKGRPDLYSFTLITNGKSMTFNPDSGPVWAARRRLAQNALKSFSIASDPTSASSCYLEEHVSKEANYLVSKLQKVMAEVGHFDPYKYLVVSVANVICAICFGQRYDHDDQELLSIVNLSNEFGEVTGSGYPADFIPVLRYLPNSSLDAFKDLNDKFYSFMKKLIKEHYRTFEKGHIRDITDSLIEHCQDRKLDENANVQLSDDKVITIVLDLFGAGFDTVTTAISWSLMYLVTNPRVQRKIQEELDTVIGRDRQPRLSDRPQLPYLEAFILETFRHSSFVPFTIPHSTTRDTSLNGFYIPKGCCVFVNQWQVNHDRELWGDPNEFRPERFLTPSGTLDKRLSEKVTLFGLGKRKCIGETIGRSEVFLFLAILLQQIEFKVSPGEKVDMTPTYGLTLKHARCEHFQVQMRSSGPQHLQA
In short: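 About 10,000 Hepa1c1c7 cells/well cultured 24 h, then compound (0.5% DMSO final) for 48 h, at roughly 4 × the concentration doubling NQO1 activity. After PBS wash, cells given 5 µM 7-ethoxyresorufin plus 2 mM salicylamide, 37 °C, 40 min; resorufin fluorescence ex 530/em 590 nm, corrected for compound fluorescence. Ratio = (treated − blank)/(DMSO control − blank); mean ± SD, n = 3.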

HCT-116 [16] = assay: Cell cycle arrest in human HCT116 cells released from G1 block assessed as accumulation at G2/M phase at 2.5 uM after 24 hrs by flow cytometry; format: functional
HCT-116 [17] = assay: Cell cycle arrest in human HCT116 cells released from G1 block assessed as accumulation at sub G1 phase at 2.5 uM after 24 hrs by flow cytometry; format: functional
HCT-116 [18] = assay: Cell cycle arrest in human HCT116 cells released from G1 block assessed as accumulation at G1 phase at 2.5 uM after 24 hrs by flow cytometry; format: functional
HCT-116 [19] = assay: Cell cycle arrest in human HCT116 cells released from G2 block assessed as accumulation at S phase at 2.5 uM after 24 hrs by flow cytometry; format: functional
HCT-116 [20] = assay: Cell cycle arrest in human HCT116 cells released from G1 block assessed as accumulation at S phase at 2.5 uM after 24 hrs by flow cytometry; format: functional
HCT-116 [21] = assay: Cell cycle arrest in human HCT116 cells released from G2 block assessed as accumulation at G2/M phase at 2.5 uM after 24 hrs by flow cytometry; format: functional
HCT-116 [22] = assay: Cell cycle arrest in human HCT116 cells released from G2 block assessed as accumulation at G1 phase at 2.5 uM after 24 hrs by flow cytometry; format: functional
HCT-116 [23] = assay: Cell cycle arrest in human HCT116 cells released from G2 block assessed as accumulation at sub G1 phase at 2.5 uM after 24 hrs by flow cytometry; format: functional

IC50 (HCT-116 [6])	IC50 (MCF7 [8])	Ratio [15]	fold induction at 48 h, 0.5 µM (CYP1A1)	SMILES	Activity (HCT-116 [1])	IC50 [2]	Activity (HCT-116 [3])	Ratio IC50 (MCF7 [4])	Activity (HCT-116 [5])	Activity (HCT-116 [7])	selectivity ratio [9]	Activity (HCT-116 [10])	Activity (HCT-116 [11])	Activity (HCT-116 [12])	IC50 [13]	Activity (HCT-116 [14])	other results
8.8 µM	3.3 µM			COc1ccc(/C=C2/C(=O)Nc3ccccc32)c(OC)c1	13.43%	11.1 µM	39.43%	0.7	12.37%	58.82%	1.8	12.49%	2.64%	26.14%	5.8 µM	34.66%	
1.9 µM	3.8 µM	4.22	1.36	COc1ccc2c(c1)NC(=O)/C2=C/c1cccc(C(F)(F)F)c1	17.96%	2.6 µM	31.58%	2.8	19.12%	59.16%	1.4	20.69%	4.39%	17.5%	5.4 µM	30.55%	
1.2 µM	1.3 µM	3.08	1.13	COc1cccc(/C=C2/C(=O)Nc3cc(OC)ccc32)c1		9.8 µM		1.5			1.4				1.8 µM		Activity (HCT-116 [16]): 71.54%; Activity (HCT-116 [17]): 4.22%; Activity (HCT-116 [18]): 10.56%; Activity (HCT-116 [19]): 15.36%; Activity (HCT-116 [20]): 13.81%; Activity (HCT-116 [21]): 43.57%; Activity (HCT-116 [22]): 26.01%; Activity (HCT-116 [23]): 30.54%
